Compound activity as filed in PubChem.
In the library only some 1.7% were active in any assay of this set; here they are far more common.
HNF4A DNA FP – change in binding of human HNF4 alpha to DNA | P41235 | HNF4a-FITC DNA binding, fluorescence polarization, 1 h | activity change, % at 10 µM | 360,000 compounds, 0.3% hits | AID 1224865; in the data active = activity change above about 30%, passing the limit was not always enough
TPT1 inhibitor – blocks Candida albicans tRNA 2'-phosphotransferase; recombinant caTPT1, FP RNA substrate dephosphorylation; inhibition, % at 5 µM; 300,000 compounds, 0.81% hits; AID 1962;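 active = inhibition above the mean of all tested compounds plus 3 SD, set per screening campaign, cut at about 24% in these data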;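 also: plate controls were DMSO alone for no effect and ferristatin control at 100 nM for full effect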
Rpn11 block – blocks the human proteasome subunit Rpn11. human 26S proteasome, Ub4-pepOG fluorescence polarization; 20S core pre-blocked with epoxomicin. AID 588493. 360,000 compounds, 0.59% hits. inhibition, % at 20 µM. O00487;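 active = inhibition at 20 µM, scaled to each plate's controls, above about 33%, limit read from the data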
CSN deneddyl inh – blocks human CSN-mediated cullin deneddylation; Q92905; Purified CSN, SCF-Nedd8-OG deneddylation, fluorescence polarization; inhibition, % at 12.5 µM; 360,000 compounds, 0.38% hits;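 active = pattern-corrected inhibition above about 35%, with an unprinted fluorescence ratio check between 0.5 and 1.5, limit read from the data, passing the limit was not always enough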;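 also: 0% = enzyme with substrate and 100% = substrate without enzyme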
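Assay system: purified human Csn5 enzyme expressed in HEK293T cells; Input: 0.24 nM Csn5 enzyme, final concentration; Reagent: 10 nM SCFSkp2-Nedd8OG; Compound dosing: 12.5 µM single point; Times: reaction 90 min, room temperature; Technique: fluorescence polarization readout.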
IDE cell activ – IDE (human) activation, cell-based; activation, % at 5.96 µM; 340,000 compounds, 0.073% hits; HEK cells, FAbeta-B cleavage, fluorescence polarization; 0% vehicle, 100% cell-free pure enzyme wells; P14735;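 active = activation above the mean of all tested compounds plus 3 SD, set per screening campaign, cut at about 17% in these data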
Target sequence (P14735 whole entry, looked up): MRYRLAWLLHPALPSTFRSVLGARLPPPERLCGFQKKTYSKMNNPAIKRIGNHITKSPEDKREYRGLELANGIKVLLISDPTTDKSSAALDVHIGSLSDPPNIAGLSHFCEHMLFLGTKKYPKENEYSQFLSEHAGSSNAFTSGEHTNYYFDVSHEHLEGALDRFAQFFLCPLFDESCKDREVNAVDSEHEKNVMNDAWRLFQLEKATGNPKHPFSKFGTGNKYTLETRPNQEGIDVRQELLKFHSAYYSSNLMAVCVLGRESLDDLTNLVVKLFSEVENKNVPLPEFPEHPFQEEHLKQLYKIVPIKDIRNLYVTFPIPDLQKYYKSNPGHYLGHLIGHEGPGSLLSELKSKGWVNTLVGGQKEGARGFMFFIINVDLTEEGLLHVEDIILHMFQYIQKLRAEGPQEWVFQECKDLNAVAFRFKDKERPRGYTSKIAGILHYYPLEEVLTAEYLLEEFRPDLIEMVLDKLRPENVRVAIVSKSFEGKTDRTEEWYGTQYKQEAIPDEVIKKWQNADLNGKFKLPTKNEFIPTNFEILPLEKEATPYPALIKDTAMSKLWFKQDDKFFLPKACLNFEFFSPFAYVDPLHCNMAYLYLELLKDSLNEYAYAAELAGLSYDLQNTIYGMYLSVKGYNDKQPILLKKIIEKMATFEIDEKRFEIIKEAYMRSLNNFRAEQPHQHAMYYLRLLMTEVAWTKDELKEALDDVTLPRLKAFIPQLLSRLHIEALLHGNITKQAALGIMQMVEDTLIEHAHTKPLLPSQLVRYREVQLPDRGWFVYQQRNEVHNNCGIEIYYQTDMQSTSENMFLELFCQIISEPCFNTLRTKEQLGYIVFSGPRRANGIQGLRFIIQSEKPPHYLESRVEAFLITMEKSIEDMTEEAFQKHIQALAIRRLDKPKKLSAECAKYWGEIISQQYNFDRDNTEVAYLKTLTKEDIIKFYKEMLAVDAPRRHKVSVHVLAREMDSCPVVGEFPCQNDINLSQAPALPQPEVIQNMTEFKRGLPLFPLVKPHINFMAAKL
IDE inh – inhibitors of human insulin-degrading enzyme in cells. P14735. HEK cells, FAbetaB cleavage, fluorescence polarization. inhibition, % at 5.59 µM. 320,000 compounds, 0.41% hits. AID 434962;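 active = percent inhibition above the average of all tested compounds plus 3 SD, set per screening campaign, cut at about 16% in these data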;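 also: IDE supplied by intact live HEK cells; FP after avidin binding of uncleaved biotin substrate so inhibition keeps polarization high; 0% = DMSO wells and 100% = 60 µM reference IDE inhibitor Ii1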
Rpn11 confirm – confirmation of human proteasome Rpn11 inhibitors | 1,900 compounds, 29% hits | purified human 26S proteasome, Ub4-pepOG fluorescence polarization; proteasome pretreated with epoxomicin | shares compounds with Rpn11 block | inhibition, % at 20 µM
MMP-2 inh – counter-screen for RPN11 inhibitors: inhibition of human MMP-2; inhibition, % at 20 µM; 1,900 compounds, 4% hits; recombinant MMP-2, FRET peptide cleavage fluorescence; shares compounds with Rpn11 block;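 also: human MMP-2 activated beforehand with APMA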
Thrombin FP – thrombin (bovine) inhibition counter-screen | inhibition, % at 20 µM | bovine thrombin cleavage of Ub4-pepOG, fluorescence polarization | shares compounds with Rpn11 block | 1,900 compounds, 13% hits;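 active = mean inhibition at least 40% at 20 µM, or signal 3 deviations below plate average, so some actives read negative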;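 also: plate controls were thrombin with DMSO for no effect and buffer wells lacking thrombin for full effect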
An asterisk follows results filed as active; x = no result given. Rule as the data show it, unless noted: active = inhibition above about 40%; inactive = the rest.

SMILES	HNF4A DNA FP	TPT1 inhibitor	Rpn11 block	CSN deneddyl inh	IDE cell activ	IDE inh	Rpn11 confirm	MMP-2 inh	Thrombin FP
O=C(CN1CCN(c2ccccn2)CC1)NC1CCCC1	5.7	-1.7	85.7*	-4.5	2.2	8.6	-1.7	-11.9	58.7*
N#Cc1c(-c2c(Cl)cccc2Cl)noc1/C=C/Nc1ccc(C(=O)O)cc1	2.0	3.0	16.7	-0.6	5.9	3.2	x	x	x
CC(=O)Nc1ccc(N/C=C/C(=O)c2ccc(Cl)cc2)cc1	10.5	2.9	97.8*	3.6	-0.4	2.4	40.0	-30.1	13.8
CCOC(=O)C1=C(C)NC(=O)NC1c1ccc(NC(C)=O)cc1 (stereo not given)	5.7	2.0	3.8	0.2	4.2	7.6	x	x	x
CC1=C(C(=O)Nc2ccccc2Cl)C(c2ccc(N(C)C)cc2)NC(=O)N1 (stereo not given)	24.8	13.1	64.0*	12.7	-1.4	3.0	32.7	8.6	30.9
O=C(c1cccc(S(=O)(=O)Nc2ccccc2F)c1)N1CCN(c2ccccc2F)CC1	0.5	-1.9	0.1	8.4	2.1	10.4	x	x	x
COc1ccc(NC(=O)Nc2nnc(Cc3ccc(F)cc3)s2)cc1	16.1	x	59.3*	14.9	0.6	x	26.6	2.1	26.6
COCCNc1nc(Nc2ccccc2Cl)c2sccc2n1	4.4	x	-6.2	-6.5	x	x	x	x	x
Cc1ccc(-n2cccc2/C=C2/C(=N)N3C(=NC2=O)SN=C3S(C)(=O)=O)cc1	8.8	16.7	61.4*	24.6	0.2	-0.1	62.6*	-0.6	29.1
Cc1ccsc1/C=N/n1c(-c2cc(-c3ccccc3)n[nH]2)n[nH]c1=S	-5.3	-1.6	53.4*	6.2	0.4	4.7	100.2*	20.3	14.3
COc1ccc(S(=O)(=O)N2CC(C)N(C(=O)N(C)C)C2C(C)C)cc1 (stereo not given)	3.7	0.8	3.0	2.9	5.4	-0.5	x	x	x
COC(=O)c1ccc(/C=N/OCC(=O)NCCc2ccc(OC)c(OC)c2)cc1	1.6	-1.8	33.3*	-13.5	4.5	2.8	2.2	-5.9	-13.4
Cc1ccc(C2CC(c3cccs3)=NN2C(=O)CCl)cc1 (stereo not given)	15.3	3.3	46.3*	15.7	0.9	-4.2	7.9	-8.0	8.2
O=C(O)c1cccc(N2C(=O)c3ccc(C(=O)c4cccc([N+](=O)[O-])c4)cc3C2=O)c1	-7.8	1.0	1.1	-0.7	-1.2	-4.1	x	x	x
O=C(NC(=S)Nc1ccc(Cc2ccncc2)cc1)c1ccc(F)cc1	-0.3	3.3	2.3	4.6	-3.3	0.5	x	x	x
CC(=O)Nc1cccc(C(=O)/C=C/c2ccc(/C=C/C(=O)c3cccc(NC(C)=O)c3)cc2)c1	x	-5.0	x	x	x	-1.3	x	x	x
CC1=NN(c2ccccc2)C(=O)C1/C=C1\NC(=S)NC1=O (stereo not given)	-10.2	1.9	45.2*	34.4	-1.5	-5.3	84.2*	19.2	24.4
Clc1cccc(CNc2nc(-c3cccnc3)nc3ccccc23)c1	4.9	x	53.9*	5.5	-11.6	x	4.2	-60.2	-16.8
CCCS(=O)(=O)c1c(S(=O)(=O)CCC)c2ccc(C(N)=O)cn2c1C(=O)c1ccc(OC)cc1	-1.7	5.4	-4.3	-1.1	2.8	4.2	x	x	x
COc1nc(-c2ccccc2)ccc1-c1noc(-c2cccnc2)n1	9.4	4.3	44.2*	1.4	-4.6	-2.5	-6.0	-23.8	-7.3
CC(C)CCNC(=O)CN1N=C(c2ccc(Cl)cc2)CCC1=O	-2.5	-3.1	-3.3	-3.2	0.9	-2.4	x	x	x
N#Cc1cc(Sc2ccccn2)c(Sc2ccccn2)cc1C#N	1.5	-0.2	4.2	-3.2	0.6	1.6	x	x	x
O=C(N=NC(=O)c1ccco1)c1ccc2c(O)n(N3C(=O)c4ccccc4C3=O)c(O)c2c1	7.4	-1.3	47.7*	-1.3	2.6	5.9	-13.1	0.5	-5.5
Cc1cccc(CSc2cccc3cccnc23)c1	-2.2	0.8	69.9*	1.1	-1.3	-3.0	42.5*	-20.2	-6.5
